Experimental data reported in ChEMBL document CHEMBL3297646, “Structure-activity relationship study of non-steroidal NPC1L1 ligands identified through cell-based assay using pharmacological chaperone effect as a readout” (Bioorg Med Chem, 2014).
Activity calls are given as the source filed them. The calls are words filed in the database; no cut-off is given here.

What was measured:
[1] = biological target: T1, NPC1-like intracellular cholesterol transporter 1 (Homo sapiens) (UniProt Q9UHC9); experiment: Binding affinity to human GFP-tagged NPC1L1 L1072T/L1168I mutant expressed in HEK293 cells assessed as localization to plasma membrane at 30 uM after 24 hrs by fluorescence microscopic analysis; assay type: cell-based
T1 sequence (whole entry): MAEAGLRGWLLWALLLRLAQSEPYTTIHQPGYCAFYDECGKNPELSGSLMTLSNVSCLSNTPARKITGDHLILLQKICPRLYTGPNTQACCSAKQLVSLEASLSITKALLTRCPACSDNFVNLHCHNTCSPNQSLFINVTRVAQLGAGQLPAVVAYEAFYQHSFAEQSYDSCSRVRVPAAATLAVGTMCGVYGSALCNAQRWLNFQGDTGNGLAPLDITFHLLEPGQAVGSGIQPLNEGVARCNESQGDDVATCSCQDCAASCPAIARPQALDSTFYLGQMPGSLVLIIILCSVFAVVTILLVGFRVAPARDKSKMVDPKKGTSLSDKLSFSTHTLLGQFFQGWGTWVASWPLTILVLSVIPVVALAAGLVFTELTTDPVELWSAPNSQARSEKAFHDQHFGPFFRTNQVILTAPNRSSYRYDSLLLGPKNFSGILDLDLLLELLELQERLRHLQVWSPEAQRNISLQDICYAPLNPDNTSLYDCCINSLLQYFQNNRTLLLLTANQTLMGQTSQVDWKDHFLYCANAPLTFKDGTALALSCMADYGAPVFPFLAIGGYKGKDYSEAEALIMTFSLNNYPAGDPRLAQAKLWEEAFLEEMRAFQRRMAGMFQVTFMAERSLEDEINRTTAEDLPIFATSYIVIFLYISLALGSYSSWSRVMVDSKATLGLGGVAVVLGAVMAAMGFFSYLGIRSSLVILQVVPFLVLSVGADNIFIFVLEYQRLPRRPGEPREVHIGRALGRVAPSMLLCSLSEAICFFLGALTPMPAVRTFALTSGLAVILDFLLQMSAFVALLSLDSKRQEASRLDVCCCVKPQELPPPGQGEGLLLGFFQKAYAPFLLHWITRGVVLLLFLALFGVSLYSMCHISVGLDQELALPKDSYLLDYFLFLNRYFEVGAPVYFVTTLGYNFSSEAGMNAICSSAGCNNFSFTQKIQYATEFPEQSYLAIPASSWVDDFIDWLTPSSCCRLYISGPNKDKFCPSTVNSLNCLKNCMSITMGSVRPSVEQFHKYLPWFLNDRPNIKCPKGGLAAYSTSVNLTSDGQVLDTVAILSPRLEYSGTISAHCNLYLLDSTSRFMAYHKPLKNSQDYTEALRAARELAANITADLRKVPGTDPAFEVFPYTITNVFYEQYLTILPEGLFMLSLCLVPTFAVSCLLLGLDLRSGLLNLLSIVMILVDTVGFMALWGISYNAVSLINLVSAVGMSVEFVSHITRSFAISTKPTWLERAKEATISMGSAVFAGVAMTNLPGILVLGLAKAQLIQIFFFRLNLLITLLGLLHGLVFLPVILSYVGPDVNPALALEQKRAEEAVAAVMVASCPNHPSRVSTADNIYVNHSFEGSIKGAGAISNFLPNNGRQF
Outline: (§1)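 HEK293 cells stably expressing EGFP-tagged NPC1L1 L1072T/L1168I were plated on poly-D-lysine-coated glass-bottomed wells (20 µg/mL in PBS) and grown 24 h. They were then exposed to compound at 10 or 30 µM (0.1% final DMSO) and fixed in 3.7% formaldehyde-PBS. Read-out was % of EGFP signal localized to the plasma membrane.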

[2] = biological target: T1, NPC1-like intracellular cholesterol transporter 1 (Homo sapiens); experiment: Binding affinity to human GFP-tagged NPC1L1 L1072T/L1168I mutant expressed in HEK293 cells assessed as localization to plasma membrane at 10 uM after 24 hrs by fluorescence microscopic analysis; assay type: cell-based; outline: as §1
HEK293 = experiment: Cytotoxicity against HEK293 cells transfected with human GFP-tagged NPC1L1 L1072T/L1168I mutant at 30 uM; assay type: cell-based; settings: hek293, 30 µM
[3] = biological target: Liver X receptor (Homo sapiens) (UniProt Q13133+P55055); experiment: Activation of LXR (unknown origin) expressed in HEK293 cells at 30 uM after 16 hrs by luciferase reporter gene assay; assay type: cell-based
[4] = biological target: T1, NPC1-like intracellular cholesterol transporter 1 (Homo sapiens); experiment: Binding affinity to human EGFP-tagged NTD-deleted NPC1L1 L1072T/L1168I mutant expressed in HEK293 cells assessed as localization to plasma membrane after 24 hrs by fluorescence microscopic analysis; assay type: cell-based
Outline: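 Stable HEK293 lines expressing NTD-deleted NPC1L1 L1072T/L1168I-EGFP were grown 24 h on poly-D-lysine-coated glass-bottomed wells and treated with compound (0.1% final DMSO). Cells were fixed in 3.7% formaldehyde-PBS with Hoechst-33342 nuclear counterstain. NPC1L1-GFP localization was examined by fluorescence imaging.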

[5] = biological target: T1, NPC1-like intracellular cholesterol transporter 1 (Homo sapiens); experiment: Binding affinity to human EGFP-tagged full-length NPC1L1 L1072T/L1168I mutant expressed in HEK293 cells assessed as protein stabilization after 24 hrs by fluorescence assay; assay type: cell-based
Outline: (§2)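 Steady-state levels of full-length or NTD-deleted NPC1L1 L1072T/L1168I-GFP were measured in stably expressing HEK293 cells treated with compound at 1–30 µM or vehicle. GFP fluorescence in cell lysates was normalized to total protein by bicinchoninic acid assay. Values are expressed as % of vehicle-treated cells.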

[6] = biological target: T1, NPC1-like intracellular cholesterol transporter 1 (Homo sapiens); experiment: Binding affinity to human EGFP-tagged NTD-deleted NPC1L1 L1072T/L1168I mutant expressed in HEK293 cells assessed as protein stabilization after 24 hrs by fluorescence assay; assay type: cell-based; outline: as §2
Homo sapiens = species on record: Homo sapiens; experiment: Selectivity for human GFP-tagged NPC1L1 L1072T/L1168I mutant over LXR (unknown origin)

Structure (SMILES)	Activity [1] [%]	Activity [2] [%]	further results
CCCCn1c(=O)c2ccccc2c2cc(C(=O)N3CCOCC3)ccc21	0	–	–
CCCCn1c(=O)c2ccccc2c2cc(C(=O)NC3CCCCC3)ccc21	11	3	–
CCCCn1c(=O)c2c(c3cc(C(=O)N(CC)CC)ccc31)CCCCCC2	44	5	–
CCCCn1c(=O)c2ccccc2c2cc(C(=O)N3CCCCC3)ccc21	47	0	–
CCCCn1c(=O)c2ccccc2c2cc(C(=O)N(CCC)CCC)ccc21	50	14	–
CCCCCCn1c(=O)c2c(c3cc(C(=O)N(CC)C4CC4)ccc31)CCCCC2	–	1	Activity (HEK293): Toxic
CCCCCn1c(=O)c2c(c3cc(C(=O)N(CC)C4CC4)ccc31)CCCCC2	35	3	–
CCN(CC)C(=O)c1ccc2c(c1)c1ccccc1c(=O)n2Cc1ccccc1	0	–	–
CCCCn1c(=O)c2ccccc2c2cc(C(=O)NC(C)(C)C)ccc21	41	11	–
CCN(C(=O)c1ccc2c(c1)c1c(c(=O)n2CCO)CCCCC1)C1CC1	0	–	–
CCCn1c(=O)c2c(c3cc(C(=O)N(CC)C4CC4)ccc31)CCCCC2	39	0	–
CCCCn1c(=O)c2c(c3cc(C(=O)N(CC)CC)ccc31)CCC2	15	1	–
CCCCn1c(=O)c2c(c3cc(C(=O)N(CC)C4CC4)ccc31)CCCCC2	45	8	Activity [3]: inactive; Activity [4]: Active; Activity [5]: Active; Activity [6]: Active; Selectivity ratio (Homo sapiens): 2
CCCCN1C(=O)c2ccccc2Oc2cc(C(=O)N(CC)CC)ccc21	3	–	–
CCCCn1c(=O)c2ccccc2c2cc(C(=O)N(CCO)CCO)ccc21	0	–	–
CCN(C(=O)c1ccc2c(c1)c1c(c(=O)n2CCOC)CCCCC1)C1CC1	0	–	–
CCCCn1c(=O)c2ccccc2c2cc(C(=O)NC3CCCC3)ccc21	0	–	–
CCCCn1c(=O)c2ccccc2c2cc(C(=O)N(C)C)ccc21	4	–	–
CCCCn1c(=O)c2c(c3cc(C(=O)NC4CCCC4)ccc31)CCCCC2	16	6	–

Structure (SMILES)	Activity [1] [%]	Activity [2] [%]	further results
CCN(C(=O)c1ccc2c(c1)c1c(c(=O)n2Cc2ccccc2)CCCCC1)C1CC1	14	0	–
CCCCn1c(=O)c2c(c3cc(C(=O)NC(C)C)ccc31)CCCCC2	25	0	–
CCCCn1c(=O)c2ccccc2c2cc(C(=O)N(CC)CC)ccc21	45	1	–
CCN(CC)C(=O)c1ccc2[nH]c(=O)c3ccccc3c2c1	0	–	–
CCCCn1c(=O)c2c(c3cc(C(=O)NC4CCCCC4)ccc31)CCCCC2	5	2	–
CCCCn1c(=O)c2ccccc2c2cc(C(=O)NC)ccc21	24	1	–
CCCCn1c(=O)c2c(c3cc(C(=O)NC4CC4)ccc31)CCCCC2	49	3	–
CCN(C(=O)c1ccc2c(c1)c1c(c(=O)n2C)CCCCC1)C1CC1	0	–	–
CCCCn1c(=O)c2c(c3cc(C(=O)N(C)C4CC4)ccc31)CCCCC2	21	1	–
CCCCn1c(=O)c2c(c3cc(C(N)=O)ccc31)CCCCC2	0	–	–
CCN(CC)C(=O)c1ccc2c(c1)c1ccccc1c(=O)n2Cc1ccc(OC)cc1	18	0	–
CCCCn1c(=O)c2ccccc2c2cc(C(=O)NC3CC3)ccc21	55	14	–
CCN(CC)C(=O)c1ccc2c(c1)c1ccccc1c(=O)n2CC(=O)N(C)C	0	–	–
CCN(CC)C(=O)c1ccc2c(c1)c1ccccc1c(=O)n2CCCC(=O)N(C)C	0	–	–
CCCCn1c(=O)c2c(c3cc(C(=O)Nc4ccccc4)ccc31)CCCCC2	0	–	–
CCN(C(=O)c1ccc2[nH]c(=O)c3c(c2c1)CCCCC3)C1CC1	0	–	Activity [5]: Active; Activity [6]: Active
CCCCn1c(=O)c2c(c3cc(C(=O)NCCC)ccc31)CCCCC2	36	0	–
CCCCn1c(=O)c2c(c3cc(C(=O)NC(C)(C)C)ccc31)CCCCC2	1	–	–
CCCC(=O)N1CC2=C(CCCC2)c2cc(C(=O)N(CC)CC)ccc21	1	–	–

Structure (SMILES)	Activity [1] [%]	Activity [2] [%]	further results
CCCCn1c(=O)c2c(c3cc(C(=O)N(CC)CC)ccc31)CCCC2	42	2	–
CCN(CC)C(=O)c1ccc2c(c1)c1ccccc1c(=O)n2CC	4	–	–
CCCCn1c(=O)c2c(c3cc(C(=O)N4CCCC4)ccc31)CCCCC2	33	1	–
CCCCn1c(=O)c2c(c3cc(C(=O)NCC)ccc31)CCCCC2	28	0	–
CCN(CC)C(=O)c1ccc2c(c1)c1ccccc1c(=O)n2CC(=O)O	0	–	–
CCCCn1c(=O)c2c(c3cc(C(=O)NC)ccc31)CCCCC2	23	0	–
CCCCN1C(=O)CCc2cc(C(=O)N(CC)CC)ccc21	1	–	–
CCCCn1c(=O)c2c(c3cc(C(=O)N(C)C)ccc31)CCCCC2	2	–	–
CCCCNC(=O)c1ccc2c(c1)c1c(c(=O)n2CCCC)CCCCC1	18	0	–
CCCCn1c(=O)c2ccccc2c2cc(C(=O)NC(C)C)ccc21	49	0	–
CCCCn1c(=O)c2c(c3cc(C(=O)NCCO)ccc31)CCCCC2	0	–	–
CCCCn1c(=O)c2ccccc2c2cc(C(=O)NCc3ccccc3)ccc21	0	–	–
CCCCn1c(=O)c2c(c3cc(C(=O)N(CC)CC)ccc31)CCCCC2	42	14	–
CCCCN(CCCC)C(=O)c1ccc2c(c1)c1ccccc1c(=O)n2CCCC	–	18	Activity (HEK293): Toxic
CCN(CC)C(=O)c1ccc2c(c1)c1ccccc1c(=O)n2CCCC(=O)O	0	–	–
CCN(C(=O)c1ccc2c(c1)c1c(c(=O)n2C(C)C)CCCCC1)C1CC1	–	0	Activity (HEK293): Toxic
CCN(CC)C(=O)c1ccc2c(c1)c1ccccc1c(=O)n2C	0	–	–
CCCCn1c(=O)c2ccccc2c2cc(C(N)=O)ccc21	0	–	–
CCN(C(=O)c1ccc2c(c1)c1c(c(=O)n2CC)CCCCC1)C1CC1	7	–	Activity [5]: Active; Activity [6]: Active
